Laboratory results taken from ChEMBL document CHEMBL3232959, “Design, synthesis and biological evaluation of small-azo-dyes as potent Vesicular Glutamate Transporters inhibitors” (Eur J Med Chem, 2014).
pIC50: −log10 of the molar value. Active and inactive are the calls of the source. No cut-off for these calls is given here.

What was measured:
[1] = target: Synaptic vesicular amine transporter VMAT2 (Rattus norvegicus) (UniProt Q01827); experiment: Inhibition of rat vesicular monoamine transporter 2 assessed as inhibition of dopamine uptake at 200 uM
Rattus norvegicus [2] = species: Rattus norvegicus; experiment: Inhibition of rat brain VGLUT assessed as inhibition of [3H]glutamate uptake into vesicles at 20 uM after 10 mins by scintillation spectrophotometry
Procedure, shortened: (§1)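 Crude rat synaptic vesicles were incubated at 37 °C in 10 mM HEPES-KOH pH 7.4 with 4 mM MgSO4, 4 mM KCl, 1 mM L-aspartate and test compound in DMSO. Uptake was started with ATP/Glu containing [3H]Glu and run for 10 min. It was stopped with ice-cold buffer, GF/C filtered, washed 4 times and counted by scintillation. Blanks without ATP or with CCCP/Trypan Blue were subtracted to give ATP-dependent uptake. At least triplicate.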

Homo sapiens [3] = species: Homo sapiens; experiment: Antagonist activity at mGluR (unknown origin) at 200 uM by cell-based assay
[4] = Inhibition of rat brain VGLUT assessed as inhibition of [3H]glutamate uptake into vesicles after 10 mins by scintillation spectrophotometry
Procedure, shortened: as §1

Homo sapiens [5] = species: Homo sapiens; experiment: Agonist activity at mGluR (unknown origin) at 200 uM by cell-based assay
Rattus norvegicus [6] = species: Rattus norvegicus; experiment: Inhibition of rat brain VGLUT assessed as inhibition of [3H]glutamate uptake into vesicles at 250 uM after 10 mins by scintillation spectrophotometry
[7] = Competitive inhibition of rat brain VGLUT assessed as inhibition of [3H]glutamate uptake into vesicles after 10 mins by scintillation spectrophotometry
Procedure, shortened: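 Crude rat synaptic vesicles (50 µg aliquots) incubated in 10 mM HEPES-KOH pH 7.4, sucrose, 4 mM MgSO4, 4 mM KCl, L-aspartate. Uptake started with ATP plus Glu and [3H]Glu, 10 min at 37 °C. Compounds added from DMSO, final 0.20 nM upward. Ice-cold buffer stop, GF/C filtration, four washes, scintillation counting. Uptake without ATP or with CCCP/Trypan Blue subtracted; at least triplicate.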

SMILES	inhibition [1]	inhibition (Rattus norvegicus [2])	pIC50 [4]	also measured
Nc1cc(S(=O)(=O)O)cc2c1C(=O)/C(=N\Nc1ccc(C(=O)O)cc1F)C(S(=O)(=O)O)=C2	inactive	18%		
Nc1ccc(-c2ccc(N/N=C3\C(=O)c4c(N)cc(S(=O)(=O)O)cc4C=C3S(=O)(=O)O)c(Cl)c2)cc1Cl	inactive	88%	5.80	Activity (Homo sapiens [3]): inactive; Activity (Homo sapiens [5]): inactive
Nc1cc(S(=O)(=O)O)cc2c1C(=O)/C(=N\Nc1c(O)c(F)c(C(=O)O)c(F)c1F)C(S(=O)(=O)O)=C2	inactive	18%		
Cc1cc(Br)cc(C)c1N/N=C1\C(=O)c2c(N)cc(S(=O)(=O)O)cc2C=C1S(=O)(=O)O	inactive	77%	5.68	
O=C1C(S(=O)(=O)O)=Cc2cc(S(=O)(=O)O)ccc2/C1=N/Nc1ccc(I)cc1Cl		inactive		
Cc1cc(I)ccc1N/N=C1\C(=O)c2c(N)cc(S(=O)(=O)O)cc2C=C1S(=O)(=O)O	inactive	83%	5.68	Activity (Homo sapiens [3]): inactive; Activity (Homo sapiens [5]): inactive
Cc1cc(-c2ccc(N/N=C3\C(=O)c4c(N)cc(S(=O)(=O)O)cc4C=C3S(=O)(=O)O)c(C)c2)ccc1N	inactive	52%		
Nc1cc(S(=O)(=O)O)cc2c1C(=O)/C(=N\Nc1ccc(C(=O)O)cc1)C(S(=O)(=O)O)=C2	inactive	15%		
Nc1ccc(-c2ccc(N/N=C3\C(=O)c4c(N)cc(S(=O)(=O)O)cc4C=C3S(=O)(=O)O)c(F)c2)cc1F	inactive	74%	5.32	
Nc1cc(S(=O)(=O)O)cc2cc(S(=O)(=O)O)cc(O)c12		inactive		
N=c1ccc2c(=O)/c(=N\Nc3ccc(I)cc3Cl)c(S(=O)(=O)O)cc=2/c1=N/Nc1ccc(I)cc1Cl		inactive		
Nc1cc(S(=O)(=O)O)cc2c1C(=O)/C(=N\Nc1ccc(I)cc1F)C(S(=O)(=O)O)=C2	inactive	46%		
O=C(O)c1cc(C(=O)O)c2cc(/N=N/c3ccc(-c4ccccc4)cc3)ccc2n1			3.54	
O=C(O)c1cc(C(=O)O)c2cccc(O)c2n1			3.54	
Nc1ccc(-c2ccc(N/N=C3\C(=O)c4c(N)cc(S(=O)(=O)O)cc4C=C3S(=O)(=O)O)c(C(F)(F)F)c2)cc1C(F)(F)F	inactive	98%	5.74	
O=C(O)c1cc(C(=O)O)c2ccccc2n1				inhibition (Rattus norvegicus [6]): inactive
Nc1cc(S(=O)(=O)O)cc2c1C(=O)/C(=N\Nc1c(F)c(F)c(-c3c(F)c(F)c(N)c(F)c3F)c(F)c1F)C(S(=O)(=O)O)=C2	inactive	96%	5.48	

SMILES	inhibition [1]	inhibition (Rattus norvegicus [2])	pIC50 [4]	also measured
Nc1cc(S(=O)(=O)O)cc2c1C(=O)/C(=N\Nc1ccc(I)cc1Cl)C(S(=O)(=O)O)=C2	inactive	45%		
Nc1ccc(-c2ccc(N/N=C3\C(=O)c4c(N)cc(S(=O)(=O)O)cc4C=C3S(=O)(=O)O)cc2)cc1	inactive	25%		
O=C1/C(=N\Nc2ccc(I)cc2Cl)C(S(=O)(=O)O)=Cc2cc(S(=O)(=O)O)ccc21		inactive		
Cc1cc(-c2ccc(/N=N/c3ccc4c(S(=O)(=O)O)cc(S(=O)(=O)O)c(N)c4c3O)c(C)c2)ccc1/N=N/c1ccc2c(S(=O)(=O)O)cc(S(=O)(=O)O)c(N)c2c1O [EVANS BLUE]			7.06	
Cc1cc(-c2ccc(/N=N/c3c(S(=O)(=O)O)cc4cc(S(=O)(=O)O)cc(N)c4c3O)c(C)c2)ccc1/N=N/c1c(S(=O)(=O)O)cc2cc(S(=O)(=O)O)cc(N)c2c1O [TRYPAN BLUE]			7.30	pIC50 [7]: 7.00
Cc1cc(C(=O)O)ccc1N/N=C1\C(=O)c2c(N)cc(S(=O)(=O)O)cc2C=C1S(=O)(=O)O	inactive	15%		
O=C(O)c1cc(C(=O)O)c2cc(/C=C/c3ccccc3)ccc2n1			4.40	
Nc1cc(S(=O)(=O)O)cc2c1C(=O)/C(=N\Nc1c(O)c(F)c(Br)c(F)c1F)C(S(=O)(=O)O)=C2	inactive	39%		
COc1cc(Br)ccc1N/N=C1\C(=O)c2c(N)cc(S(=O)(=O)O)cc2C=C1S(=O)(=O)O	inactive	42%	< 4.70	
Nc1cc(S(=O)(=O)O)cc2c1C(=O)/C(=N\Nc1ccc(C(=O)O)cc1Cl)C(S(=O)(=O)O)=C2	inactive	55%		
Nc1cc(S(=O)(=O)O)cc2c1C(=O)/C(=N\Nc1ccc(I)cc1C(F)(F)F)C(S(=O)(=O)O)=C2	inactive	83%	5.24	
COc1cc(-c2ccc(/N=N/c3ccc4c(S(=O)(=O)O)cc(S(=O)(=O)O)c(N)c4c3O)c(OC)c2)ccc1/N=N/c1ccc2c(S(=O)(=O)O)cc(S(=O)(=O)O)c(N)c2c1O [CHICAGO SKY BLUE]			5.52	
Nc1cc(S(=O)(=O)O)cc2c1C(=O)/C(=N\Nc1ccc(C(=O)O)cc1C(F)(F)F)C(S(=O)(=O)O)=C2	inactive	76%	5.17	
Nc1cc(S(=O)(=O)O)cc2c1C(=O)/C(=N\Nc1ccc(Br)cc1)C(S(=O)(=O)O)=C2	inactive	33%		
Cc1cc(C(=O)O)cc(C)c1N/N=C1\C(=O)c2c(N)cc(S(=O)(=O)O)cc2C=C1S(=O)(=O)O	inactive	5%		
COc1cc(C(=O)O)ccc1N/N=C1\C(=O)c2c(N)cc(S(=O)(=O)O)cc2C=C1S(=O)(=O)O	inactive	25%		
